Assay results as given in ChEMBL document CHEMBL3745620, “Design and Synthesis of DiselenoBisBenzamides (DISeBAs) as Nucleocapsid Protein 7 (NCp7) Inhibitors with anti-HIV Activity” (J Med Chem, 2015).
Activity calls are given as the source filed them. No cut-off for these calls is given here.

What was measured:
[1] = test system: Human immunodeficiency virus 1; test: Antiviral activity against HIV1 3B infected in human MT4 cells assessed as inhibition of viral replication by measuring p24 Ag production at 2 ug/ml measured at 31 hrs post infection by ELISA; assay type: functional, organism-based
Outline: (§1)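 MT-4 cells infected with HIV-1 IIIB at m.o.i. 0.5, 1 h adsorption, then seeded at 45,000 cells/well at 37°C. Compound added at times from 0 to 25 h post-infection. Read-out was p24 in supernatant by ELISA at 31 h post-infection.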

[2] = Selectivity index, ratio of CC50 for human MT4 cells to EC50 for nevirapine-resitant SIV Mac251
[3] = test system: Human immunodeficiency virus 1; test: Antiviral activity against ritonavir-resistant HIV1 B12 harboring […] L10I/I15V/I54V/L63P/V82A/I85V mutant infected in human MT4 cells; assay type: functional, organism-based; settings: Human immunodeficiency virus 1, B12, MT4
Outline: (§2)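 MT-4 cells in RPMI 1640 with 10% heat-inactivated FCS were infected at the start of the experiment, with compound added across serial 5-fold dilutions in triplicate wells. Cells were seeded at 6 x 10^5 cells/ml. After 5 days, protection against virus-induced cytopathic effect was read by MTT reduction at OD540. […] Values are means ± SD of at least two experiments.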

[4] = Selectivity index, ratio of CC50 for human MT4 cells to EC50 for ritonavir-resistant HIV1 B12 harboring […] L10I/I15V/I54V/L63P/V82A/I85V mutant; assay type: toxicity, cell-based; settings: read-out: Ratio CC50/EC50
Outline: (§3)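 Uninfected and infected MT-4 cells were run in parallel in triplicate over serial 5-fold compound dilutions for 5 days, and viability was read by MTT at OD540. […] SI = CC50/EC50, from means of at least two experiments.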

[5] = test system: Human immunodeficiency virus 1; test: Antiviral activity against ritonavir-resistant HIV1 3B/RIT infected in human MT4 cells; assay type: functional, organism-based; settings: Human immunodeficiency virus 1, 3B/RIT; outline: as §2
[6] = Selectivity index, ratio of CC50 for human HUT78 cells to EC50 for HIV1 3B; assay type: toxicity, cell-based; settings: read-out: Ratio CC50/EC50
Outline: (§4)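 Chronically HIV-1 IIIB-infected HuT-78 cells washed four times in PBS to remove free virions and seeded at 2 × 10^5 cells/well with 7 serial 5-fold compound dilutions for 43 h at 37°C. Supernatant p24 measured by ELISA. Cytotoxicity was run in parallel by MTT plus microscopy. SI = CC50/EC50. Mean ± SD, ≥2 experiments.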

[7] = Selectivity index, ratio of CC50 for human MT4 cells to EC50 for HIV1 3B; assay type: toxicity, cell-based; settings: read-out: Ratio CC50/EC50
Outline: (§5)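 Compounds added at start in serial 5-fold dilutions, triplicate wells, to mock- and virus-infected cells (100-300 CCID50 per well). After 5 days, viability by MTT reduction (OD540). Mean ± SD, at least two experiments.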

[8] = Selectivity index, ratio of CC50 for human MT4 cells to EC50 for HIV-2 ROD; assay type: toxicity, cell-based; settings: read-out: Ratio CC50/EC50; outline: as §5
[9] = test system: Human immunodeficiency virus 1; test: Virucidal activity against HIV1 3B infected in MT4 cells assessed as reduction of virus infectivity at 125 ug/ml after 1 hr by MTT assay
[10] = test system: Human immunodeficiency virus 1; test: Antiviral activity against AZT-resistant HIV1 ADP/141 harboring reverse transcriptase D67N/K70R/T215F/K219Q mutant infected in human MT4 cells; assay type: functional, organism-based; settings: Human immunodeficiency virus 1, ADP/141, MT4; outline: as §2
[11] = Cytotoxicity against human MT4 cells assessed as cell viability after 5 days by MTT assay; assay type: cell-based; outline: as §5
[12] = test system: Human immunodeficiency virus 1; test: Antiviral activity against HIV1 3B infected in human MT4 cells assessed as inhibition of viral replication by measuring p24 Ag production at 60 ug/ml measured at 31 hrs post infection by ELISA; assay type: functional, organism-based; outline: as §1
[13] = test system: Human immunodeficiency virus 1; test: Virucidal activity against HIV1 3B infected in human MT4 cells assessed as reduction of virus infectivity at 125 ug/ml after 1 hr by MTT assay; assay type: functional, organism-based
Outline: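 HIV-1 IIIB stock incubated with compound in 100 µl RPMI-1640/10% FCS for 1 h at 37°C, then diluted 4000-fold. Residual infectivity titrated on MT-4 cells, with CCID50 calculated by the Reed and Muench method.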

[14] = Selectivity index, ratio of CC50 for human MT4 cells to EC50 for AZT-resistant HIV1 ADP/141 harboring reverse transcriptase D67N/K70R/T215F/K219Q mutant; assay type: toxicity, cell-based; settings: read-out: Ratio CC50/EC50; outline: as §3
[15] = Selectivity index, ratio of CC50 for human MT4 cells to EC50 for NRTI/NNRTI-resistant HIV1 L6 harboring reverse transcriptase V75I/F77L/K103N/F116Y/Q151M/M184V mutant; assay type: toxicity, cell-based; settings: read-out: Ratio CC50/EC50; outline: as §3
[16] = Selectivity index, ratio of CC50 for human MT4 cells to EC50 for NNRTI-resistant HIV1 RES056 harboring reverse transcriptase K103N/181C double mutant; assay type: toxicity, cell-based; settings: read-out: Ratio CC50/EC50; outline: as §3
[17] = Selectivity index, ratio of CC50 for human MT4 cells to EC50 for ritonavir-resistant HIV1 3B/RIT; assay type: toxicity, cell-based; settings: read-out: Ratio CC50/EC50; outline: as §3
[18] = Cytotoxicity against human HUT78 cells assessed as reduction in cell viability after 5 days by MTT assay; assay type: cell-based
[19] = test system: Human immunodeficiency virus 1; test: Antiviral activity against HIV1 3B persistently infected in HUT78 cells assessed as reduction of p24 production after 43 hrs by ELISA; assay type: functional, organism-based; settings: Human immunodeficiency virus 1, 3B, HuT78, 43 h; outline: as §4
[20] = test system: Human immunodeficiency virus 2; test: Antiviral activity against HIV2 ROD infected in human MT4 cells assessed as protection against virus-induced cytopathic effect after 5 days by MTT assay; assay type: functional, organism-based; settings: Human immunodeficiency virus 2, ISOLATE ROD, MT4, 120 h
Outline: as §5, with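 “MT-4 cells in RPMI 1640 with 10% heat-inactivated FCS, resuspended at 6 x 10^5 cells/ml. Compounds” for “Compounds”, “(OD540). […]” for “(OD540).”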

[21] = test system: Human immunodeficiency virus 1; test: Antiviral activity against NNRTI-resistant HIV1 RES056 harboring reverse transcriptase K103N/181C double mutant infected in human MT4 cells; assay type: functional, organism-based; settings: Human immunodeficiency virus 1, RES056, MT4; outline: as §2
[22] = test system: Human immunodeficiency virus 1; test: Antiviral activity against HIV1 3B infected in human MT4 cells assessed as protection against virus-induced cytopathic effect after 5 days by MTT assay; assay type: functional, organism-based; settings: Human immunodeficiency virus 1, 3B, MT4, 120 h
Outline: as §5, with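 “MT-4 cells in RPMI 1640 with 10% heat-inactivated FCS, resuspended at 6 x 10^5 cells/ml. Compounds” for “Compounds”, “(OD540). […]” for “(OD540).”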

HuT78 = test: Inhibition of NCp7 of HIV1 3B persistently infected in HUT78 cells assessed as accumulation of unprocessed Gag polyprotein after 43 hrs by Western blot analysis; assay type: cell-based; settings: Human immunodeficiency virus 1
Outline: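 Washed HuT-78(IIIB) cells (2x10^5 in 1 ml) treated with compound for 43 h at 37°C. Virions pelleted from clarified supernatant (36,670 g, 2 h, 4°C), lysed, run on SDS-PAGE and transferred to PVDF. Blot probed with mouse anti-p24 (1:5000), then HRP anti-mouse (1:2500), with chemiluminescent detection.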

[23] = Antiviral activity against nevirapine-resistant SIV mac251 infected in human MT4 cells; assay type: functional, cell-based; settings: Simian immunodeficiency virus; outline: as §2
[24] = test system: Human immunodeficiency virus 1; test: Antiviral activity against NRTI/NNRTI-resistant HIV1 L6 harboring reverse transcriptase V75I/F77L/K103N/F116Y/Q151M/M184V mutant infected in human MT4 cells; assay type: functional, organism-based; settings: Human immunodeficiency virus 1, L6, MT4; outline: as §2
[25] = test system: Human immunodeficiency virus 1; test: Antiviral activity against HIV1 3B infected in human MT4 cells assessed as inhibition of viral replication by measuring p24 Ag production at 90 ug/ml measured at 31 hrs post infection by ELISA; assay type: functional, organism-based; outline: as §1
[26] = test system: Human immunodeficiency virus 1; test: Antiviral activity against HIV1 3B infected in human MT4 cells assessed as inhibition of viral replication by measuring p24 Ag production at 50 ug/ml measured at 31 hrs post infection by ELISA; assay type: functional, organism-based; outline: as §1
[27] = Selectivity index, ratio of CC50 for human CEM cells to EC50 for HIV1 3B; assay type: toxicity, cell-based, CCRF-CEM
[28] = test system: Human immunodeficiency virus 1; test: Antiviral activity against HIV1 3B infected in human CEM cells assessed as protection against virus-induced cytopathic effect by XTT assay; assay type: functional, organism-based; settings: Human immunodeficiency virus 1, 3B, CCRF-CEM
[29] = Cytotoxicity against human CEM cells by XTT assay; assay type: cell-based, CCRF-CEM

SMILES | inhibition [1] | Ratio CC50/EC50 [2] | EC50 [3] | selectivity ratio [4] | EC50 [5] | selectivity ratio [6] | selectivity ratio [7] | selectivity ratio [8] | EC50 [10] | CC50 at 120 h [11] | selectivity ratio [14] | selectivity ratio [15] | selectivity ratio [16] | selectivity ratio [17] | CC50 at 120 h [18] | EC50 [19] | EC50 [20] | EC50 [21] | EC50 [22] | inhibition (HuT78) | further results
O=C(O)CC[C@H](NC(=O)c1ccccc1[Se][Se]c1ccccc1C(=O)N[C@@H](CCC(=O)O)C(=O)O)C(=O)O | Active | 63 | 14.5 µM | 8 | 5.42 µM | 6.5 | 32 | 34 | 2.8 µM | 107 µM | 38 | 16 | 29 | 20 | 100 µM | 15.5 µM | 3.18 µM | 3.61 µM | 3.31 µM | Dose-dependent effect | Activity [9]: Active; inhibition [12]: Active; Activity [13]: Active; EC50 [23]: 1700 nM; EC50 [24]: 6.59 µM
CC[C@H](C)[C@H](NC(=O)c1ccccc1[Se][Se]c1ccccc1C(=O)N[C@H](C(=O)O)[C@@H](C)CC)C(=O)O | Active | 9 | 27.7 µM | 6 | 25.8 µM | > 2.2 | 12 | 13 | 14.7 µM | 164 µM | 11 | 6 | 6 | 6 | > 162 µM | 73.2 µM | 13.1 µM | 28 µM | 13.8 µM | Dose-dependent effect | inhibition [25]: Active; EC50 [23]: 17400 nM; EC50 [24]: 25.9 µM
O=C(O)CNC(=O)c1ccccc1[Se][Se]c1ccccc1C(=O)NCC(=O)O | Active | 52 | 6.43 µM | 18 | 3.3 µM | 7.8 | 37 | 34 | 4.51 µM | 117 µM | 26 | 34 | 33 | 36 | 108 µM | 14.1 µM | 3.5 µM | 3.51 µM | 3.15 µM | Dose-dependent effect | Activity [9]: Active; Activity [13]: Active; EC50 [23]: 2210 nM; inhibition [26]: Active; EC50 [24]: 3.44 µM
CC[C@H](C)[C@H](NC(=O)c1ccccc1SSc1ccccc1C(=O)N[C@H](C(=O)O)[C@@H](C)CC)C(=O)O |  |  |  |  |  |  |  |  |  |  |  |  |  |  |  |  |  |  |  |  | selectivity ratio [27]: > 13.3; EC50 [28]: 9 µM; CC50 [29]: > 120 µM
